Results published in PMC11345372 (ESMO Open, 2024).
“Also recorded” adds a separate entry of the source. Like-named read-outs stand apart in the source and are kept apart here.

Assays:
[1] = system: advanced solid tumors; test: Antitumor activity per iRECIST; assay type: in vivo, human; details: all patients, groups pooled
In short: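 Adults with advanced solid tumours received the TLR-7 agonist intratumorally, 100-600 μg on days 1 and 15 of 28-day cycles 1-2 and 5-6, alone or with anti-PD-1 antibody 400 mg IV Q4W. Response was assessed per iRECIST. iORR and iDCR are given with 90% Clopper–Pearson exact CIs. iPFS was estimated by Kaplan–Meier with median, 90% CI and 3-24-month rates, summarised by treatment group.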

[2] = system: adult patients with advanced solid tumors
[3] = system: advanced solid tumors; test: Antitumor activity per RECIST v1.1; assay type: in vivo, human
In short: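 Open-label phase I/Ib in adults (≥18 y, ECOG ≤2, RECIST-measurable disease, progressed on or intolerant to standard care). The TLR-7 agonist, 100-600 μg, was given intratumorally on days 1 and 15 of 28-day cycles 1-2 and 5-6, with a pause in cycles 3-4. Combination patients also received anti-PD-1 antibody 400 mg IV over 30 min Q4W. ORR and DCR (CR+PR+SD) are given with 90% Clopper–Pearson exact CIs. PFS uses Kaplan–Meier with median, 90% CI and landmark rates.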

[4] = system: adult patients with advanced solid tumors; test: Dose escalation: DLT, MTD and recommended dose for expansion; assay type: in vivo, human
In short: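 Escalation was guided by an adaptive Bayesian hierarchical logistic regression model with escalation-with-overdose-control. Dosing started at 100 μg and tested 100, 200, 400 and 600 μg intratumoral TLR-7 agonist biweekly, alone or with anti-PD-1 antibody 400 mg IV on day 1 of each 28-day cycle. AEs were graded by CTCAE v4.03. All treated patients formed the safety set. Data cut-off was 30 June 2022.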

[5] = Aluminum level monitoring; assay type: in vivo, human; details: for Aluminum level, mean (standard deviation): baseline 0.26 (0.088)
[6] = Serum pharmacokinetics after intratumoral LHC165, LC-MS/MS, non-compartmental; assay type: in vivo, human
In short: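 Serum concentrations of the TLR-7 agonist were measured by validated LC-MS/MS after intratumoral dosing at 100-600 μg Q2W. Dosing was alone or with anti-PD-1 antibody 400 mg IV Q4W. Parameters (Cmax, AUClast, terminal t½) were derived by non-compartmental analysis on C1D1 and C2D15. Geometric CV% was reported.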

[7] = system: patients with solid tumors; details: IT; including grade 3/4 cytokine release syndrome, pyrexia, fatigue, chills, decreased lymphocyte count, nausea, injection-site pain; cited from earlier work
[8] = system: advanced anaplastic thyroid carcinoma; details: immune-related response criteria; cited from earlier work
[9] = all grades, all patients N = 45 (SA and combination groups pooled)
[10] = all grades, by treatment group (SA n = 21; combination n = 24)
[11] = grade ≥3, all patients N = 45 (SA and combination groups pooled)
[12] = grade ≥3, by treatment group (SA n = 21; combination n = 24)
[13] = overall, 45 patients, groups pooled
[14] = RECIST v1.1, all patients N = 45 (SA and combination groups pooled)
[15] = RECIST v1.1, all patients, groups pooled
[16] = RECIST v1.1, by treatment group
[17] = RECIST v1.1, by treatment group (SA n = 21; combination n = 24)

In the case of Cc1cc(OCCOCCC(F)(F)P(=O)(O)O)ccc1CCc1cnc2c(N)nc3cc(CCC(=O)O)ccc3c2c1 [LHC165], the “Overall median immune-related PFS (iPFS)” value [1] is reported as 1.7 months, the “Patients with at least one AE of any grade, regardless of relationship with LHC165 or spartalizumab” value ([2]; 40 of 45 patients, SA and combination groups pooled) is reported as 88.9% and the “Most common non-SAE: anemia” value ([2]; 45 patients, groups pooled) is reported as 24.4%. For the same molecule, the “Most common non-SAE: pyrexia” value ([2]; 45 patients, groups pooled) was 37.8%, the “Patients with at least one SAE, regardless of relationship” value ([2]; 45 patients, groups pooled) was 22.2% and the “SAE suspected to be related to LHC165 and spartalizumab: grade 3 pancreatitis” value ([2]; 45 patients, groups pooled) was 2.2%. The “SAE suspected to be related to the study drug: grade 3 pancreatitis, number of patients” value ([2]; 45 patients, groups pooled) was 1 n, the “Patients with treatment-related AEs (TRAEs, all grades)” value ([2]; across all dose levels, 16 of 45 patients, groups pooled) was 35.6% and the “Patients with non-SAEs (≥10%)” value ([2]; across all dose levels, 40 of 45 patients, groups pooled) was 88.9%. For the same molecule, the “Drug-related AE: asthenia” value ([2]; all 45 patients, groups pooled) was 4.4%, the “Drug-related AE: chills” value ([2]; all 45 patients, groups pooled) was 11.1% and the “Drug-related AE: pruritus” value ([2]; all 45 patients, groups pooled) was 13.3%. The “Drug-related AE: pyrexia” value ([2]; all 45 patients, groups pooled) was 22.2%, the “Asthenia, treatment-related AE” value [2, 9] was 2 (4.4) n (%) and the “Chills, treatment-related AE” value [2, 9] was 5 (11.1) n (%). For the same molecule, the “Pruritus, treatment-related AE” value [2, 9] was 6 (13.3) n (%), the “Pyrexia, treatment-related AE” value [2, 9] was 10 (22.2) n (%) and the “TRAEs leading to discontinuation: pancreatitis” value (“TRAEs leading to discontinuation” for short) [2, 9] was 1 (2.2) n (%). The “≥1 AE suspected to be related to LHC165 or spartalizumab” value (from here on “≥1 AE suspected to be related”) [2, 9] was 16 (35.6) n (%), the “Asthenia, treatment-related AE” value [2, 10] was 0 n (%) and the “Chills, treatment-related AE” value [2, 10] was 1 (4.8) n (%). For the same molecule, the “Pruritus, treatment-related AE” value [2, 10] was 0 n (%), the “Pyrexia, treatment-related AE” value [2, 10] was 2 (9.5) n (%) and the “TRAEs leading to discontinuation” value [2, 10] was 0 n (%). The “≥1 AE suspected to be related” value [2, 10] was 2 (9.5) n (%), the “Patients with one or more TRAE” value ([2]; by treatment group (2 of 21; 14 of 24)) was 9.5% and the “Patients with at least one treatment permanent discontinuation by reason: adverse event” value ([2]; by treatment group (SA n = 21; combination n = 24)) was 2 (9.5) n (%). For the same molecule, the “Patients who discontinued study treatment due to AE” value ([2]; by treatment group, SA: hypotension, not related, combination: pancreatitis, DLT) was 4.8%, the “Patients who discontinued study treatment due to death” value ([2]; by treatment group, not related to treatment (respiratory failure; fatal septic shock)) was 4.8% and the “Asthenia, treatment-related AE” value [2, 11] was 0 n (%). The “Chills, treatment-related AE” value [2, 11] was 0 n (%), the “Pruritus, treatment-related AE” value [2, 11] was 0 n (%) and the “Pyrexia, treatment-related AE” value [2, 11] was 0 n (%). The “TRAEs leading to discontinuation” value [2, 11] was 1 (2.2) n (%), the “≥1 AE suspected to be related” value [2, 11] was 0 n (%) and the “Asthenia, treatment-related AE” value [2, 12] was 0 n (%). The “Chills, treatment-related AE” value [2, 12] was 0 n (%), the “Pruritus, treatment-related AE” value [2, 12] was 0 n (%) and the “Pyrexia, treatment-related AE” value [2, 12] was 0 n (%). The “TRAEs leading to discontinuation” value [2, 12] was 0 n (%), the “≥1 AE suspected to be related” value [2, 12] was 0 n (%) and the “AE leading to dose interruption or dose adjustment: aspartate aminotransferase increased” value [2, 13] was 4.4%. The “Patients with at least one AE leading to dose interruption or dose adjustment” value [2, 13] was 11.1%, the “Patients with at least one AE leading to treatment discontinuation” value [2, 13] was 4.4% and the “AEs leading to dose interruption or dose adjustment, each of: alanine aminotransferase increased, fatigue, gastroesophageal reflux disease, hyponatremia, suspected COVID-19” value ([2]; overall, 45 patients, groups pooled, each term) was 2.2%. The “Median PFS” value ([3]; RECIST v1.1, Kaplan–Meier, by treatment group, listed as LHC165 SA) was 1.4 months, the “Best overall response: CR” value [3, 14] was 0 n (%) and the “Best overall response: PD” value [3, 14] was 27 (60.0) n (%). For the same molecule, the “Best overall response: PR” value [3, 14] was 3 (6.7) n (%), the “Best overall response: SD” value [3, 14] was 5 (11.1) n (%) and the “Best overall response: Unknown” value [3, 14] was 10 (22.2) n (%). The “DCR (CR + PR + SD)” value [3, 14] was 8 (17.8) n (%), the “ORR (CR + PR)” value [3, 14] was 3 (6.7) n (%) and the “DCR / disease control” value [3, 15] was 17.8%. For the same molecule, the “ORR (CR + PR) across all tumor types” value [3, 15] was 6.7%, the “Best overall response PD” value [3, 16] was 66.7% and the “Best overall response PR” value [3, 16] was 4.8%. For the same molecule, the “Best overall response unknown (UNK)” value [3, 16] was 28.6%, the “Best overall response: CR” value [3, 17] was 0 n (%) and the “Best overall response: PD” value [3, 17] was 14 (66.7) n (%). The “Best overall response: PR” value [3, 17] was 1 (4.8) n (%), the “Best overall response: SD” value [3, 17] was 0 n (%) and the “Best overall response: Unknown” value [3, 17] was 6 (28.6) n (%). The “DCR (CR + PR + SD)” value [3, 17] was 1 (4.8) n (%), the “ORR (CR + PR)” value [3, 17] was 1 (4.8) n (%) and the “DOR, median (range)” value ([3]; RECIST v1.1, responders by treatment group) was 3.81 (3.8-3.8) months. For the same molecule, the “DOR, median (range)” value ([3]; RECIST v1.1, responders, all patients (SA and combination groups pooled)) was 13.77 (3.8-29.7) months, the “Overall median PFS” value ([3]; all patients, groups pooled) was 1.7 months and the “Patients who discontinued study treatment due to progressive disease” value ([3]; by treatment group) was 71.4%. For the same molecule, the MTD ([4]; LHC165 100-600 μg biweekly IT, SA and with spartalizumab 400 mg Q4W) was “No maximum tolerated dose was reached; also recorded: not reached”, the “Recommended dose for expansion (RDE)” value ([4]; biweekly IT, as SA and in combination with spartalizumab 400 mg Q4W) was 600 µg and the “DLTs observed during dose escalation” value ([4]; combination: two episodes of grade 3 pancreatitis at LHC165 400 μg) was “No DLTs”. The “AEs specific to aluminum toxicity” value ([5]; LHC165 adsorbed to aluminum hydroxide) was “No AEs specific to aluminum toxicity were reported”, the “Aluminum level, mean (standard deviation)” value ([5]; cycle 1 day 15 (C1D15)) was 0.24 (0.087) μmol/L and the “Aluminum level, mean (standard deviation)” value ([5]; end of treatment) was 0.30 (0.128) μmol/L. The “Maximum observed aluminum value during the study” value ([5]; mild elevation levels >1.85 μmol/L) was 0.520 µmol, the “Dose dependence of Cmax and AUClast” value ([6]; 100-600 μg IT) was “increased in a dose-dependent manner” and the “Accumulation in serum LHC165 after multiple IT injections” value ([6]; Cmax and AUClast between C1D1 and C2D15 comparable) was “No accumulation”. The “Drug–drug interaction between LHC165 and spartalizumab” value ([6]; comparable exposure between SA and combination groups) was “No evidence of drug–drug interaction”.

For CCCCCCCCCCCCCCCCCC(=O)NCCCCOn1c(CCCC)nc2c(N)nc3ccccc3c21 [MEDI9197], the Toxicities [7] is given as “tolerable toxicities”.

B1: spartalizumab: humanized immunoglobulin G4 (IgG4) anti-programmed cell death protein-1 (anti–PD-1) monoclonal antibody (antibody, chains of the INN, looked up, V domains shown)
VH: EVQLVQSGAEVKKPGESLRISCKGSGYTFTTYWMHWVRQATGQGLEWMGNIYPGTGGSNFDEKFKNRVTITADKSTSTAYMELSSLRSEDTAVYYCTRWTTGTGAYWGQGTTVTVSS
VL: EIVLTQSPATLSLSPGERATLSCKSSQSLLDSGNQKNFLTWYQQKPGQAPRLLIYWASTRESGVPSRFSGSGSGTDFTFTISSLEAEDAATYYCQNDYSYPYTFGQGTKVEIK
In the case of B1, the “Overall response rate (ORR)” value [8] is listed as 24%.
